IEC-6 cytotox = kills IEC-6 intestinal cells in KLF5 counter-screen. IEC-6 cytotoxicity, luminescence viability. inhibition, % at 5 µM. 0.78% of 290,000 active; in the data active = inhibition above about 22%
MT stabilizer = stabilizes microtubules in HeLa cells. HeLa tubulin immunostaining HCS, 24 h; share of cells brighter than vehicle mean+2SD. % tubulin-high responders, % at 10 µM. 0.83% of 200,000 active. AID 2205;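 active = plate Z-score above 3 for both tubulin-high and condensed-nucleus cell shares, with cell loss under 80%, at 10 µM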;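 also: anti alpha tubulin signal scored within the nucleus-defined area of each cell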
BaF3 tox = reduces parental Ba/F3 cell viability, JAK2V617F counter-screen | CellTiter-Glo ATP luminescence | inhibition, % at 5.6 µM | 1.1% of 220,000 active | AID 1486;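 active = inhibition above a per-campaign cutoff, the mean inhibition of all tested compounds plus 3 SD, cut at about 27% in these data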
APP transl inh = APP translation inhibition. SH-SY5Y APP 5'UTR-luciferase reporter, luminescence. inhibition, % at 2 µM. 0.82% of 190,000 active. AID 1285;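 active = inhibition above a set limit, derived from the sample mean plus 3 SD, cut at about 45% in these data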
Ba/F3 V617F tox = lowers viability of Ba/F3 cells expressing EpoR and JAK2V617F | AID 1446 | inhibition, % at 5.6 µM | ATP luminescence | 1.1% of 220,000 active;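 active = inhibition above the campaign mean plus 3 SD over all tested compounds, cut at about 24% in these data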;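 also: cytokine-independent growth of Ba/F3 cells driven by EpoR plus mutant JAK2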
bCat nuc transl = beta-catenin nuclear translocation modulation. HeLa beta-catenin nuclear translocation, immunofluorescence imaging. nuclear translocation activity, % at 5 µM. 0.3% of 190,000 active. AID 1665;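 active = nuclear translocation activity above 50% at 5 µM, with a well cell count of 50 or more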;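 also: per-cell ratio of nuclear to cytoplasmic median beta-catenin stain intensity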
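Test system: human HeLa cells, endogenous beta-catenin. Times: 24 h compound exposure, 37°C. Measured by: beta-catenin immunofluorescence imaging with DAPI.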
Hits are given with their value; i = inactive; nt = no result shown. Compounds with a hit are over-represented: about 2.2% of the library has one in this group of screens.

SMILES	IEC-6 cytotox	MT stabilizer	BaF3 tox	APP transl inh	Ba/F3 V617F tox	bCat nuc transl
CN(C)S(=O)(=O)c1ccc(Cl)c(NC(=O)CN2CCCC2)c1	i	nt	nt	nt	nt	nt
Nc1ccn([C@@H]2O[C@H](CO)[C@@H](O)C2O)c(=O)n1 (some centres undefined)	93	nt	72	nt	75	i
O=C(CCCCCn1c(=S)[nH]c2cc3c(cc2c1=O)OCO3)N1CCN(c2ccccc2)CC1	i	nt	nt	nt	nt	nt
CC(C)(C)C(=O)NC(=S)Nc1ccccc1C(=O)Nc1ccccc1	i	i	95	i	i	i
Cc1ccc2ncc(S(=O)(=O)c3ccccc3)c(N3CCCCC3C)c2c1 (centres undefined)	i	nt	nt	nt	nt	nt
CC1CCCCC1NS(=O)(=O)c1ccc(S(=O)(=O)NCc2ccncc2)cc1 (centres undefined)	i	i	46.8	i	41.7	i
COc1ccc(/C=C2\CCC(C3CCCC3)C2=O)cc1 (centres undefined)	i	nt	nt	nt	nt	nt
Cc1c(/C=N\NC(=O)c2csc3ccccc23)cnn1C	i	i	i	i	i	nt
O=C(O)C(=O)/C(=C\c1cccc2ccccc12)c1ccc2ccccc2n1	i	41	i	i	i	nt
O=C1OCC2=C1C(c1ccc(F)cc1)Sc1ccccc1N2 (centres undefined)	i	i	i	i	i	i
CCOC(=O)c1c(C)[nH]c(C(=O)N/N=C\c2ccccc2O)c1C	i	i	i	67	i	i
C/C(N)=C(/C#N)C(=O)CSc1nnc(COc2ccccc2Cl)o1	i	i	95	i	i	i
COc1cc(C2C3=C(Nc4ncnn42)c2ccccc2CC3)cc(OC)c1OC (centres undefined)	96	18	90	95	93	135
COc1cccc(COc2ccc3c(C)cc(=O)oc3c2)c1	i	nt	nt	nt	nt	nt
COc1ccc(/C=N/NC(=O)c2cccc(O)c2)cc1Cn1nc(C)c([N+](=O)[O-])c1C	i	19	i	i	i	i
CC(C)(C)[C@H]1C=C(C(=O)NCc2nc3ccccc3[nH]2)O[C@@H](OCc2ccc(CO)cc2)C1	nt	nt	nt	nt	nt	i
COc1ccc(NC(=O)CCc2nnc3ccc(NCc4ccco4)nn23)cc1OC	i	nt	nt	nt	nt	nt
CCOC(=O)Cc1ccc(NC(=O)c2ccc(C(C)(C)C)cc2)cc1	i	i	i	71	i	i
CNC(=O)COc1ccc(S(=O)(=O)N2CCCC2)cc1	i	nt	nt	nt	nt	nt
COCCCNC1=C(Cl)C(=O)c2ccccc2C1=O	i	nt	i	nt	i	i
CC1(C)CC(=O)C(C(C2=C(O)CC(C)(C)CC2=O)c2ccc(O)c([N+](=O)[O-])c2)=C(O)C1	i	i	94	i	i	i
Cc1cc(N2CCCC2=O)cc(C)c1S(=O)(=O)NCCOc1ccc(C(C)(C)C)cc1	i	i	36	i	i	i
Cc1cccc(C)c1NC1=NC2(CCCCC2)N=C(N)N1	i	i	75.9	i	i	i
Cc1sc2ncnc(NCC(C)(C)N3CCOCC3)c2c1C	i	i	37	i	i	i
CCN(c1ccc(NC(=O)COC(=O)CCc2cc(OC)c(OC)c(OC)c2)cc1)C(C)C	i	i	80	i	i	i
SMILES	IEC-6 cytotox	MT stabilizer	BaF3 tox	APP transl inh	Ba/F3 V617F tox	bCat nuc transl
Cc1c(NS(=O)(=O)c2cccs2)cccc1-c1nc2cccnc2s1	i	nt	i	nt	i	i
CCc1nc(N2CCN(C(=O)c3ccco3)CC2)c2oc3ccccc3c2n1	i	27	i	i	i	i
CCN(CC)S(=O)(=O)c1cccc(-c2n[nH]c(=S)n2/N=C/c2ccc(OC)cc2)c1	i	i	i	i	i	i
COc1ccc(C2NCCc3cc(OC)c(OC)cc32)cc1OC (centres undefined)	i	i	i	59	i	i
CCOc1ccc(CCNC(=O)Cn2ncn3nc(-c4ccc(OC)cc4)cc3c2=O)cc1OCC	i	nt	nt	nt	nt	nt
C=CC[n+]1ccn(-c2nc3ccccc3nc2[N-]S(=O)(=O)c2cccs2)c1	i	nt	85.5	nt	92.0	i
COc1cccc(COc2cc3ccccc3nc2C)c1	i	i	43	i	42	i
S=c1nc[nH]c2c1ncn2C1CCCO1 (centres undefined)	78	nt	44	nt	63	i
CCOC(=O)c1ccc(N2C(=O)CC(N3CCC(Nc4ccc(F)cc4)CC3)C2=O)cc1 (centres undefined)	i	i	49	i	i	i
COc1ccc(NC(=O)CCCn2cnc3ccccc3c2=O)cc1	i	nt	nt	nt	nt	nt
CSC1=NC(C(Cl)(Cl)Cl)N=C(c2ccc(C)cc2)N1 (centres undefined)	58	i	64	71	83	108
O=C(OCCN1C(=O)c2ccccc2C1=O)c1cc(S(=O)(=O)N2CCOCC2)ccc1Cl	i	i	i	i	i	i
COc1ccc(N2C(C(C)=O)=NN(c3ccccc3)C2c2cccs2)cc1 (centres undefined)	i	i	48	i	25	nt
COc1ccccc1-c1nn2c(C(F)(F)F)nnc2s1	i	14.0	i	i	i	i
c1ccc(C2C3=C(CCCC3)Nc3ncnn32)cc1 (centres undefined)	i	i	i	i	i	i
CNC(=O)c1cccc(NC(=O)CCCNC(=O)c2ccc(Cl)cc2)c1	i	nt	nt	nt	nt	nt
COc1ccccc1NC(=O)CCS(=O)(=O)c1cc2c(cc1Cl)NC(=O)CO2	i	nt	nt	nt	nt	nt
Clc1ccccc1OCCCOc1cccc2cccnc12	i	nt	nt	nt	nt	nt
Cc1cc(C)n(-c2nc3c(c(=O)[nH]c(=O)n3C)n2CCc2ccccc2)n1	i	41	i	i	i	i
Cc1ccccc1-n1c(SCC(=O)N/N=C/c2sccc2C)nc2ccccc2c1=O	i	14	i	i	i	i
CCCOc1ccc(/C=N/NC(=S)Nc2ccccc2[N+](=O)[O-])c(O)c1	i	i	i	46	i	i
COc1ccc(/C=C2\CCCC3C2=NC(=S)NC3c2ccc(OC)cc2)cc1 (centres undefined)	i	i	i	i	i	56
O=S(=O)(c1ccccc1F)N1CCN(CCc2ccccc2)CC1	i	nt	nt	nt	nt	nt
COc1ccc(-c2cc(C(=O)Nc3cccnc3)no2)cc1OC	i	nt	nt	nt	nt	nt
CCC(C)(C)c1ccc(Oc2ccc(N)cc2)cc1	i	i	i	80	i	i
SMILES	IEC-6 cytotox	MT stabilizer	BaF3 tox	APP transl inh	Ba/F3 V617F tox	bCat nuc transl
O=C1N=C2N(CCN3CCCCC3)c3ccccc3N2/C1=C\c1ccc([N+](=O)[O-])o1	i	i	i	96	i	i
CCCCC1CCC(C(=O)OC(C)C(=O)Nc2ccc(NC(C)=O)cc2)CC1 (centres undefined)	i	nt	nt	nt	nt	nt
C(=C\c1nc2ccccc2[nH]1)/c1ccccc1	i	41	i	i	i	nt
Cc1cc(O)c(C2=Nc3ccccc3SC(c3ccc(Cl)cc3)C2)c(=O)o1 (centres undefined)	i	i	i	i	i	i
Cc1csc(NC(=O)CCc2c(C)nc3cc(-c4ccc(Cl)cc4)nn3c2C)n1	i	i	i	54	i	i
Cc1cc(C)c(CSc2ncnc3nc[nH]c23)c(C)c1	i	i	i	i	i	56.1
COC(=O)Cc1n[nH]c(=O)c2ccccc12	i	i	i	i	i	i
Cc1nc2ccc(NC(=O)c3ccc(Cl)c(S(=O)(=O)N(C)c4ccccc4)c3)cc2s1	i	i	i	i	i	i

High-throughput results from PubChem.
